In ChEMBL document CHEMBL4396879, “Conjugation of Short Peptides to Dibenzodiazepinone-Type Muscarinic Acetylcholine Receptor Ligands Determines M2R Selectivity” (J Med Chem, 2019):

Tests used:
Format in all cases: cell-based
[1] = biological target: T1, Muscarinic acetylcholine receptor M4 (Homo sapiens, UniProt P08173); assay: Displacement of [3H]-NMS from human muscarinic M4 receptor expressed in CHO-K9 cells after 3 hrs by microbeta2 scintillation counting method
T1 sequence (P08173 whole entry): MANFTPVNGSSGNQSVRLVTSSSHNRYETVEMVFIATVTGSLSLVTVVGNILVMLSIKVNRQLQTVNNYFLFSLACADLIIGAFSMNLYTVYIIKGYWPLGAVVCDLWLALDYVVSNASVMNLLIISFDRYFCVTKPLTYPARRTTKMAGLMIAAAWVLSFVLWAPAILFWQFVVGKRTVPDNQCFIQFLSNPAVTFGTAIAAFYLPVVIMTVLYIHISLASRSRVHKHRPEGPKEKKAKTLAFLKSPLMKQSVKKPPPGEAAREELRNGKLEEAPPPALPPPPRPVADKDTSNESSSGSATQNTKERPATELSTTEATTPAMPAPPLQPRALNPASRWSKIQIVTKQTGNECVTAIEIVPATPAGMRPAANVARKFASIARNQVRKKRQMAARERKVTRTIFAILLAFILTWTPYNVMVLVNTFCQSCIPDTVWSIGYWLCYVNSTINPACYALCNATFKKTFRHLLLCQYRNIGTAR
In short: (§1)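 [3H]NMS competition binding on intact CHO-hMxR cells in L15 medium with 1% BSA, 3 h at 22 ± 1 °C with gentle shaking. [3H]NMS was 0.2 nM (M1, M2, M3), 0.1 nM (M4) or 0.3 nM (M5). […] Cells were lysed in urea/acetic acid/Triton and counted by liquid scintillation. Ki from Cheng-Prusoff. Triplicates, ≥3 experiments.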

[2] = biological target: T2, Muscarinic acetylcholine receptor M5 (Homo sapiens, UniProt P08912); assay: Displacement of [3H]-NMS from human muscarinic M5 receptor expressed in CHO-K9 cells after 3 hrs by microbeta2 scintillation counting method; in short: as §1
T2 sequence (P08912 whole entry): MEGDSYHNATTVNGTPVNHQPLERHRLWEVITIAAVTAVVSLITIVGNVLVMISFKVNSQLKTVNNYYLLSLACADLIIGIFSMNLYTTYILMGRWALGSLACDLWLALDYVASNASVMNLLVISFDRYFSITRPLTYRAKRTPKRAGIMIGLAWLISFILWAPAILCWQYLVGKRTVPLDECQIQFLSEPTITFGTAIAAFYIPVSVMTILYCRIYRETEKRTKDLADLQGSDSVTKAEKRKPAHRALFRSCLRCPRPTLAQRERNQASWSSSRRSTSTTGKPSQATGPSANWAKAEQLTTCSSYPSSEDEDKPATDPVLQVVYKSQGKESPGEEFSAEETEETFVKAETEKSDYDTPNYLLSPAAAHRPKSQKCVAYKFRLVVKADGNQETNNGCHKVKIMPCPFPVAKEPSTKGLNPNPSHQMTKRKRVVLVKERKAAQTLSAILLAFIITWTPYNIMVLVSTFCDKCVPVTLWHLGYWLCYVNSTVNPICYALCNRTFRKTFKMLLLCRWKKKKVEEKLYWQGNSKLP

[3] = biological target: Muscarinic acetylcholine receptors; M2 & M3 (Homo sapiens) (UniProt P20309+P08172); assay: Selectivity ratio of Ki for human muscarinic M3 receptor expressed in CHO-K9 cells to Ki for human muscarinic M2 receptor expressed in CHO-K9 cells
In short: (§2)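 Ratio of mean Ki values. Each Ki came from an individual [3H]NMS competition experiment at the given CHO-hMxR subtype, converting IC50 to Ki by Cheng-Prusoff before averaging.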

[4] = biological target: Muscarinic acetylcholine receptor M2 and M4 (Homo sapiens) (UniProt P08173+P08172); assay: Selectivity ratio of Ki for human muscarinic M4 receptor expressed in CHO-K9 cells to Ki for human muscarinic M2 receptor expressed in CHO-K9 cells; in short: as §2
[5] = biological target: Muscarinic acetylcholine receptor M3 (Homo sapiens, UniProt P20309); assay: Displacement of [3H]-NMS from human muscarinic M3 receptor expressed in CHO-K9 cells after 3 hrs by microbeta2 scintillation counting method; in short: as §1
[6] = biological target: T3, Muscarinic acetylcholine receptor M2 (Homo sapiens, UniProt P08172); assay: Displacement of [3H]-NMS from human muscarinic M2 receptor expressed in CHO-K9 cells after 3 hrs by microbeta2 scintillation counting method; in short: as §1
T3 sequence (P08172 whole entry): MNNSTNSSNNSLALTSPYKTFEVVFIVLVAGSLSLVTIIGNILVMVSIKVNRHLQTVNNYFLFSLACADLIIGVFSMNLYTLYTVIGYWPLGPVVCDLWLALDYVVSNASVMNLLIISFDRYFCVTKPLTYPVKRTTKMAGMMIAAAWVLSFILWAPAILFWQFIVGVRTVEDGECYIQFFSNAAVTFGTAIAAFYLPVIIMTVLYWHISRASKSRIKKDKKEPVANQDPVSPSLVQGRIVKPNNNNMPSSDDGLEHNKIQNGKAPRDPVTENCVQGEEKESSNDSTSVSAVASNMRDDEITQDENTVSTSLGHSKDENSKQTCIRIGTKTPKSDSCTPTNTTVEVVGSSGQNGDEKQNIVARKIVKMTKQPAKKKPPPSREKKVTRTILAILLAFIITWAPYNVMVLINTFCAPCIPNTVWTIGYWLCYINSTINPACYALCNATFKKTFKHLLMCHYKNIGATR

[7] = biological target: Muscarinic acetylcholine receptors; M1 & M2 (Homo sapiens) (UniProt P11229+P08172); assay: Selectivity ratio of Ki for human muscarinic M1 receptor expressed in CHO-K9 cells to Ki for human muscarinic M2 receptor expressed in CHO-K9 cells; in short: as §2
[8] = biological target: T4, Muscarinic acetylcholine receptor M1 (Homo sapiens, UniProt P11229); assay: Displacement of [3H]-NMS from human muscarinic M1 receptor expressed in CHO-K9 cells after 3 hrs by microbeta2 scintillation counting method; in short: as §1
T4 sequence (P11229 whole entry): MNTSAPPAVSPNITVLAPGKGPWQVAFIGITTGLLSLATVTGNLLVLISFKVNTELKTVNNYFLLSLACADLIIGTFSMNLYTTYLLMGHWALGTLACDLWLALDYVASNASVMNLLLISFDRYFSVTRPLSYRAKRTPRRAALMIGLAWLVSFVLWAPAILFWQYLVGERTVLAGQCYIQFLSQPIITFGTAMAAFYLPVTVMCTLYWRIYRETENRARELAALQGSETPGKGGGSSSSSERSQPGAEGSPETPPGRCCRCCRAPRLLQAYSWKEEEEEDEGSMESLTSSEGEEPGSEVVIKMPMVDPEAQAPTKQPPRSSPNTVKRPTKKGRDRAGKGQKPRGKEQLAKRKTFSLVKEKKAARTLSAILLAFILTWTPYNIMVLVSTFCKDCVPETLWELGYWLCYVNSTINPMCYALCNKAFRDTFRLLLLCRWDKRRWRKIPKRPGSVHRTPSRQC

[9] = biological target: Muscarinic acetylcholine receptor M2 and M5 (Homo sapiens) (UniProt P08172+P08912); assay: Selectivity ratio of Ki for human muscarinic M5 receptor expressed in CHO-K9 cells to Ki for human muscarinic M2 receptor expressed in CHO-K9 cells; in short: as §2

Sequence of Muscarinic acetylcholine receptors; M2 & M3 (Homo sapiens) (P20309 whole entry, looked up, one chain of several): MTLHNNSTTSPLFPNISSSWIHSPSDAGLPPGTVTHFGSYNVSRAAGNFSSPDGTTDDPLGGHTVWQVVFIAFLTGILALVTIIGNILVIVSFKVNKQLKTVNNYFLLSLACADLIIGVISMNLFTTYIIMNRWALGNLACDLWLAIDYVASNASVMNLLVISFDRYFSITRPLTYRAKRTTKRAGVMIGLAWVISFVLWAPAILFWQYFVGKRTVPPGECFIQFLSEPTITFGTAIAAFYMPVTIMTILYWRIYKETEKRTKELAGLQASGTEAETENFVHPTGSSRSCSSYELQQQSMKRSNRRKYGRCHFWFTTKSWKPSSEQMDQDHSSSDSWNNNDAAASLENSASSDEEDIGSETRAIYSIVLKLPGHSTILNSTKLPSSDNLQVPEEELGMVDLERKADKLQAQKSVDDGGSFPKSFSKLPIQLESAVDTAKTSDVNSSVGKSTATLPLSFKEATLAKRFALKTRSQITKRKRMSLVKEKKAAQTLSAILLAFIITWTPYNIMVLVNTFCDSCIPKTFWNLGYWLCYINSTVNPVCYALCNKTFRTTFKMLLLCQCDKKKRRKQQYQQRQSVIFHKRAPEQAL
Sequence of Muscarinic acetylcholine receptor M3 (P20309 whole entry): as the sequence (P20309 whole entry, looked up, one chain of several) above

Row | Ki [1] | Ki [2] | Ratio Ki [3] | Ratio Ki [4] | Ki [5] | Ki [6] | Ratio Ki [7] | Ki [8] | Ratio Ki [9] | SMILES
1 | 27.5 nM | 200 nM | 180 | 6.9 | 646 nM | 4.17 nM | 8.2 | 32.4 nM | 49 | CC(=O)N[C@@H](CCCCN)C(=O)N[C@@H](CCCNC(=N)N)C(=O)NCC(=O)NCCCCC1CCN(CC(=O)N2c3ccccc3NC(=O)c3ccccc32)CC1
2 | 10.7 nM | 74.1 nM | 720 | 5.9 | 1620 nM | 1.82 nM | 17 | 30.2 nM | 43 | CC(=O)N[C@@H](CCCCN)C(=O)N[C@@H](Cc1ccc(O)cc1)C(=O)NCCCCC1CCN(CC(=O)N2c3ccccc3NC(=O)c3ccccc32)CC1
3 | 29.5 nM | 162 nM | 710 | 19 | 955 nM | 1.7 nM | 12 | 20 nM | 97 | CC(=O)N[C@@H](CCCNC(=N)N)C(=O)N[C@@H](CCCNC(=N)N)C(=O)NCCCCC1CCN(CC(=O)N2c3ccccc3NC(=O)c3ccccc32)CC1
4 | 37.2 nM | 120 nM | 56 | 1.9 | 1150 nM | 20 nM | 4.7 | 93.3 nM | 6.2 | CC(=O)N[C@@H](Cc1c[nH]c2ccccc12)C(=O)N[C@@H](C)C(=O)N[C@@H](Cc1ccc(O)cc1)C(=O)NCCCCC1CCN(CC(=O)N2c3ccccc3NC(=O)c3ccccc32)CC1
5 | 57.5 nM | 209 nM | 550 | 5.9 | 5010 nM | 9.33 nM | 19 | 178 nM | 23 | CC(=O)N[C@@H](Cc1ccc(O)cc1)C(=O)N[C@@H](C)C(=O)N[C@@H](CCCCN)C(=O)NCCCCC1CCN(CC(=O)N2c3ccccc3NC(=O)c3ccccc32)CC1
6 | 1070 nM | 1510 nM | > 27 | 3.6 | > 10000 nM | 309 nM | 3.4 | 1050 nM | 4.9 | CC(=O)N[C@@H](CCC(N)=O)C(=O)N[C@@H](CC(C)C)C(=O)NCCCCC1CCN(CC(=O)N2c3ccccc3NC(=O)c3ccccc32)CC1
7 | 93.3 nM | 58.9 nM | 46 | 2.8 | 1580 nM | 33.1 nM | 5 | 155 nM | 1.8 | CC(=O)N[C@@H](Cc1c[nH]c2ccccc12)C(=O)N[C@@H](Cc1ccc(O)cc1)C(=O)NCCCCC1CCN(CC(=O)N2c3ccccc3NC(=O)c3ccccc32)CC1
8 | 1.62 nM | 30.9 nM | 410 | 19 | 35.5 nM | 0.0794 nM | 27 | 2.29 nM | 390 | CC(=O)N[C@@H](Cc1c[nH]c2ccccc12)C(=O)N[C@@H](C)C(=O)N[C@@H](Cc1ccc(O)cc1)C(=O)NCCN1CCN(CCCCC2CCN(CC(=O)N3c4ccccc4NC(=O)c4ccccc43)CC2)CC1
9 | 2.45 nM | 457 nM | 370 | 7.5 | 155 nM | 0.427 nM | 7.5 | 3.16 nM | 1100 | CC(=O)N[C@@H](C)C(=O)N[C@@H](C)C(=O)NCCN1CCN(CCCCC2CCN(CC(=O)N3c4ccccc4NC(=O)c4ccccc43)CC2)CC1
10 | 56.2 nM | 2400 nM | 260 | 9.8 | 1260 nM | 5.37 nM | 18 | 107 nM | 410 | N=C(N)NCCC[C@H](N)C(=O)NCCCCC1CCN(CC(=O)N2c3ccccc3NC(=O)c3ccccc32)CC1
11 | 1.07 nM | 38.9 nM | 79 | 7 | 13.5 nM | 0.148 nM | 6.3 | 0.871 nM | 220 | CC(=O)N[C@@H](Cc1c[nH]c2ccccc12)C(=O)N[C@@H](Cc1ccc(O)cc1)C(=O)NCCN1CCN(CCCCC2CCN(CC(=O)N3c4ccccc4NC(=O)c4ccccc43)CC2)CC1
12 | 209 nM | 7080 nM | 69 | 2.7 | 5370 nM | 79.4 nM | 1.1 | 85.1 nM | 98 | CCC(=O)NCCCCC1CCN(CC(=O)N2c3ccccc3NC(=O)c3ccccc32)CC1
13 | 23.4 nM | 224 nM | 160 | 5.8 | 661 nM | 4.27 nM | 14 | 58.9 nM | 53 | CC(=O)N[C@@H](CCCCN)C(=O)N[C@@H](C)C(=O)N[C@@H](Cc1ccc(O)cc1)C(=O)NCCCCC1CCN(CC(=O)N2c3ccccc3NC(=O)c3ccccc32)CC1
14 | 1.12 nM | 70.8 nM | 260 | 12 | 27.5 nM | 0.0794 nM | 14 | 1.41 nM | 780 | CC(=O)N[C@@H](CCCCN)C(=O)N[C@@H](Cc1ccc(O)cc1)C(=O)NCCN1CCN(CCCCC2CCN(CC(=O)N3c4ccccc4NC(=O)c4ccccc43)CC2)CC1
15 | – | – | 78 | 7.4 | – | – | 7.6 | – | 300 | CCC(=O)NCc1cc(C(=O)NCCN2CCC(N3CCC(n4c(=O)[nH]c5ccccc54)CC3)CC2)cc(C(=O)NCCN2CCN(CCCCC3CCN(CC(=O)N4c5ccccc5NC(=O)c5ccccc54)CC3)CC2)c1
